According to ChEMBL document CHEMBL1765057, “Pyrazolo[4,3-d]pyrimidine bioisostere of roscovitine: evaluation of a novel selective inhibitor of cyclin-dependent kinases with antiproliferative activity” (J Med Chem, 2011):
Activity calls are given as the source filed them. The rule behind the calls is not given here.

Columns and labels:
[1] = target: Cyclin-dependent kinase 7/ cyclin H (Homo sapiens) (UniProt P51946+P50613); experiment: Inhibition of human recombinant CDK7/cyclin H/MAT1 at 10 uM; type: protein-complex assay
[2] = target: Casein kinase II (Homo sapiens) (UniProt P67870+P68400+P19784); experiment: Inhibition of human recombinant CK2 at 10 uM; type: protein-complex assay
MCF7 [3] = experiment: Cell cycle arrest in human MCF7 cells assessed as accumulation at G1 phase after 24 hrs using propidium iodide and BrdU staining by flow cytometry; type: functional, cell-based
Summary of the method: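 Subconfluent cells treated 24 h at varying concentrations, pulsed with 10 μM BrdU for 30 min at 37 °C, then trypsinized, fixed in ice-cold 70% ethanol and DNA denatured in 2 M HCl. After staining with fluorescein anti-BrdU (1:50), propidium iodide (0.1 mg/mL) and RNase A (0.5 mg/mL), cells were read by flow cytometry with a 488 nm laser.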

[4] = target: Casein kinase I isoform alpha (Homo sapiens) (UniProt P48729); experiment: Inhibition of human recombinant CK1 at 10 uM
Casein kinase I isoform alpha (Homo sapiens), sequence (P48729 2-337 limits assumed): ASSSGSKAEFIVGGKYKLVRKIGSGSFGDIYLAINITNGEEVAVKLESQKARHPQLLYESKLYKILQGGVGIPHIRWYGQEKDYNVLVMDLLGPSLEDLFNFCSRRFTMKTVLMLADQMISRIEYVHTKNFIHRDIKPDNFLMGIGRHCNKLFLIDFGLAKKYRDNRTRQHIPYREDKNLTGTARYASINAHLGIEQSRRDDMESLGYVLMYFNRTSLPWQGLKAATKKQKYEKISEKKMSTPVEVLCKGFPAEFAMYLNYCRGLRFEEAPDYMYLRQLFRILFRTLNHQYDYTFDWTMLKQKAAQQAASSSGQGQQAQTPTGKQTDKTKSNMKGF

U-266 [5] = experiment: Cytotoxicity against human U266 cells after 72 hrs by fluoroskan ascent microplate reader analysis; type: functional, cell-based; settings: U-266, 72 h
Summary of the method: (§1)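 Cells were grown in DMEM with 10% FCS and 4 mM glutamine at 37 °C under CO2, then plated at densities suited to each line. Compounds were added as 3-fold dilutions in triplicate for 72 h.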

MCF7 [6] = experiment: Cell cycle arrest in human MCF7 cells assessed as accumulation at sub-G1 phase after 24 hrs using propidium iodide and BrdU staining by flow cytometry; type: functional, cell-based
Summary of the method: (§2)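 Subconfluent MCF-7 cells were treated for 24 h at a range of concentrations. They were pulse-labelled with 10 μM BrdU for 30 min at 37 °C, then trypsinized and fixed in ice-cold 70% ethanol. DNA was denatured in 2 M HCl and neutralized with borate. Cells were stained with fluorescein anti-BrdU and with propidium iodide plus RNase A, then analysed by flow cytometry at 488 nm.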

HT-29 = experiment: Cytotoxicity against human HT-29 cells after 72 hrs by fluoroskan ascent microplate reader analysis; type: functional, cell-based; settings: HT-29, 72 h; summary of the method: as §1
HCT-116 = experiment: Cytotoxicity against human HCT116 cells after 72 hrs by fluoroskan ascent microplate reader analysis; type: functional, cell-based; settings: HCT-116, 72 h; summary of the method: as §1
[7] = target: CDK9/cyclin T1 (Homo sapiens) (UniProt O60563+P50750); experiment: Inhibition of human recombinant CDK9/cyclin T1 at 10 uM; type: protein-complex assay
HBL-100 = experiment: Cytotoxicity against human HBL100 cells after 72 hrs by fluoroskan ascent microplate reader analysis; type: functional, cell-based; settings: HBL-100, 72 h; summary of the method: as §1
[8] = target: T1, Retinoblastoma-associated protein (Homo sapiens) (UniProt P06400); experiment: Inhibition of retinoblastoma protein in human MCF7 cells assessed as reduction of CDK4 level at 2.5 to 40 uM after 24 hrs by immunoblotting; type: cell-based
T1 sequence (whole entry): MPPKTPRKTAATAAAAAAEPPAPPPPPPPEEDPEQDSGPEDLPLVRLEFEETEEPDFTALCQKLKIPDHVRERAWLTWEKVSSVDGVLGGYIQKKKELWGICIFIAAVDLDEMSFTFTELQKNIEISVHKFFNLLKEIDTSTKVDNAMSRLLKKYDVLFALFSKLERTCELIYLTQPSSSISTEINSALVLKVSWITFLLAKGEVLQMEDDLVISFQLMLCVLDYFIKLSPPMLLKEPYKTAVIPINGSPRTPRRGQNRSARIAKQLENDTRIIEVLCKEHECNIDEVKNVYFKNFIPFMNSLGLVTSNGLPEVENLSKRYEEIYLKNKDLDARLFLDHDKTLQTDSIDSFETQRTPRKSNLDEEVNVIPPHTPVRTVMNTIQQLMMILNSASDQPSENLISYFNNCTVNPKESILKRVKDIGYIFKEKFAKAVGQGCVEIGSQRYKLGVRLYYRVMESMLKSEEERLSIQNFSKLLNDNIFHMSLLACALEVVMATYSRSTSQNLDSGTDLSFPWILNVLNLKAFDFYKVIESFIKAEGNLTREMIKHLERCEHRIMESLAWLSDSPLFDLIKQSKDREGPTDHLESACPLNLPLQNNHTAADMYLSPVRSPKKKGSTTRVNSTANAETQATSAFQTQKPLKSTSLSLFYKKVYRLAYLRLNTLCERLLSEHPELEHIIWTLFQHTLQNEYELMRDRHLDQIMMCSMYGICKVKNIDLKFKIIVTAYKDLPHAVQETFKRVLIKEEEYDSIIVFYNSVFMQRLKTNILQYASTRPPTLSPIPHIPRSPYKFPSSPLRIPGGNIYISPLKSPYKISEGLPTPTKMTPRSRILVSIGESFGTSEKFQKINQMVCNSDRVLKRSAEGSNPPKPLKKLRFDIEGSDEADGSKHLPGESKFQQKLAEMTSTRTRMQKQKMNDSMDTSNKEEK
Summary of the method: (§3)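 Asynchronous, exponentially growing MCF-7 cells were exposed 24 h to a range of concentrations. Total lysates were made in Laemmli buffer, run on SDS-PAGE and blotted to nitrocellulose. Membranes were probed overnight at 4 °C with specific or phosphospecific antibodies (pRb S249/T252, S780, S795, S807/811), with tubulin as loading control and ECL detection.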

U-266 [9] = experiment: Induction of apoptosis in human U266 cells at 10 uM after 24 hrs; type: functional, cell-based
MCF7 [10] = experiment: Cell cycle arrest in human MCF7 cells assessed as reduction of actively replicating DNA level at 80 uM after 24 hrs using propidium iodide and BrdU staining by flow cytometry; type: functional, cell-based; summary of the method: as §2
MCF7 [11] = experiment: Cell cycle arrest in human MCF7 cells assessed as accumulation at G2/M phase after 24 hrs using propidium iodide and BrdU staining by flow cytometry; type: functional, cell-based; summary of the method: as §2
RPMI-8226 [12] = experiment: Induction of apoptosis in human RPMI8226 cells assessed as induction of PARP cleavage after 24 hrs by immunoblot analysis; type: functional, cell-based
Summary of the method: (§4)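 RPMI-8226 cells were treated continuously for 24 h, and total lysates were made in Laemmli buffer, run on SDS-PAGE and blotted to nitrocellulose. Loading was checked with Ponceau-S. Membranes were blocked in milk or BSA, probed overnight at 4 °C with antibodies to PARP, caspase-3 and Mcl-1, then peroxidase secondary (1:2000), with ECL detection.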

RPMI-8226 [13] = experiment: Induction of apoptosis in human RPMI8226 cells assessed as down-regulation of Mcl-1 after 24 hrs by immunoblot analysis; type: functional, cell-based; summary of the method: as §4
[14] = target: T1, Retinoblastoma-associated protein (Homo sapiens); experiment: Inhibition of retinoblastoma protein in human MCF7 cells assessed as reduction of CDK6 level at 2.5 to 40 uM after 24 hrs by immunoblotting; type: cell-based; summary of the method: as §3
[15] = target: T1, Retinoblastoma-associated protein (Homo sapiens); experiment: Inhibition of retinoblastoma protein in human MCF7 cells assessed as reduction of cyclin D1 level at 2.5 to 40 uM after 24 hrs by immunoblotting; type: cell-based; summary of the method: as §3
HL-60 = experiment: Cytotoxicity against human HL60 cells after 72 hrs by fluoroskan ascent microplate reader analysis; type: functional, cell-based; settings: HL-60, 72 h; summary of the method: as §1
[16] = target: T1, Retinoblastoma-associated protein (Homo sapiens); experiment: Inhibition of retinoblastoma protein in human MCF7 cells assessed as reduction of CDK1 level at 2.5 to 40 uM after 24 hrs by immunoblotting; type: cell-based; summary of the method: as §3
G-361 = experiment: Cytotoxicity against human G361 cells after 72 hrs by fluoroskan ascent microplate reader analysis; type: functional, cell-based; settings: G-361, 72 h; summary of the method: as §1
[17] = target: Glycogen synthase kinase-3 alpha (Homo sapiens) (UniProt P49840); experiment: Inhibition of human recombinant GSK3A at 10 uM
Glycogen synthase kinase-3 alpha (Homo sapiens), sequence (P49840 2-483 limits assumed): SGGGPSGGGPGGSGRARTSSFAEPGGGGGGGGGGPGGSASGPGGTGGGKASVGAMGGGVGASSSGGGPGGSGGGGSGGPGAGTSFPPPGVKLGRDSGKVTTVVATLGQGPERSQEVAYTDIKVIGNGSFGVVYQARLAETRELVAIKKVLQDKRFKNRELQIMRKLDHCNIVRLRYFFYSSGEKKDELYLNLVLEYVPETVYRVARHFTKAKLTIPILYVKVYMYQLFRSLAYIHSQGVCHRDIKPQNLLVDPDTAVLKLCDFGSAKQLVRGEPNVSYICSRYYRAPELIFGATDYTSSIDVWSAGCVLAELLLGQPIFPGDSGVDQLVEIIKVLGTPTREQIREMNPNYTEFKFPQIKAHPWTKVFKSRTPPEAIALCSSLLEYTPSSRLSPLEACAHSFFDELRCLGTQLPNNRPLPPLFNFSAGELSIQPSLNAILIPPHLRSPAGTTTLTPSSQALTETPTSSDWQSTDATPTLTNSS

inhibition [1]: 96% | inhibition [2]: 19% | inhibition [4]: 7% | inhibition [7]: 90% | inhibition [8]: Active | inhibition [14]: inactive | inhibition [15]: Active | inhibition [16]: inactive | inhibition [17]: 32%
SMILES: CC[C@H](CO)Nc1nc(NCc2ccccc2)c2[nH]nc(C(C)C)c2n1
Activity (MCF7 [3]): inactive | IC50 (U-266 [5]): 4.9 µM | Activity (MCF7 [6]): Active | IC50 (HT-29): 6.6 µM | IC50 (HCT-116): 11 µM | IC50 (HBL-100): 11.3 µM | Activity (U-266 [9]): Active | Activity (MCF7 [10]): Active | Activity (MCF7 [11]): Active | Activity (RPMI-8226 [12]): Active | Activity (RPMI-8226 [13]): Active | IC50 (HL-60): 7.1 µM | IC50 (G-361): 4.8 µM
